From PubChem
PLC-gamma1 inh: blocks human PLC-gamma1 enzyme activity; purified PLC-gamma1, fluorogenic substrate, fluorescence; inhibition, % at 12.2 µM; 370,000 tested, 0.84% active; AID 720700; in the data active = inhibition above about 9.5%
Target sequence (P19174 whole entry, looked up): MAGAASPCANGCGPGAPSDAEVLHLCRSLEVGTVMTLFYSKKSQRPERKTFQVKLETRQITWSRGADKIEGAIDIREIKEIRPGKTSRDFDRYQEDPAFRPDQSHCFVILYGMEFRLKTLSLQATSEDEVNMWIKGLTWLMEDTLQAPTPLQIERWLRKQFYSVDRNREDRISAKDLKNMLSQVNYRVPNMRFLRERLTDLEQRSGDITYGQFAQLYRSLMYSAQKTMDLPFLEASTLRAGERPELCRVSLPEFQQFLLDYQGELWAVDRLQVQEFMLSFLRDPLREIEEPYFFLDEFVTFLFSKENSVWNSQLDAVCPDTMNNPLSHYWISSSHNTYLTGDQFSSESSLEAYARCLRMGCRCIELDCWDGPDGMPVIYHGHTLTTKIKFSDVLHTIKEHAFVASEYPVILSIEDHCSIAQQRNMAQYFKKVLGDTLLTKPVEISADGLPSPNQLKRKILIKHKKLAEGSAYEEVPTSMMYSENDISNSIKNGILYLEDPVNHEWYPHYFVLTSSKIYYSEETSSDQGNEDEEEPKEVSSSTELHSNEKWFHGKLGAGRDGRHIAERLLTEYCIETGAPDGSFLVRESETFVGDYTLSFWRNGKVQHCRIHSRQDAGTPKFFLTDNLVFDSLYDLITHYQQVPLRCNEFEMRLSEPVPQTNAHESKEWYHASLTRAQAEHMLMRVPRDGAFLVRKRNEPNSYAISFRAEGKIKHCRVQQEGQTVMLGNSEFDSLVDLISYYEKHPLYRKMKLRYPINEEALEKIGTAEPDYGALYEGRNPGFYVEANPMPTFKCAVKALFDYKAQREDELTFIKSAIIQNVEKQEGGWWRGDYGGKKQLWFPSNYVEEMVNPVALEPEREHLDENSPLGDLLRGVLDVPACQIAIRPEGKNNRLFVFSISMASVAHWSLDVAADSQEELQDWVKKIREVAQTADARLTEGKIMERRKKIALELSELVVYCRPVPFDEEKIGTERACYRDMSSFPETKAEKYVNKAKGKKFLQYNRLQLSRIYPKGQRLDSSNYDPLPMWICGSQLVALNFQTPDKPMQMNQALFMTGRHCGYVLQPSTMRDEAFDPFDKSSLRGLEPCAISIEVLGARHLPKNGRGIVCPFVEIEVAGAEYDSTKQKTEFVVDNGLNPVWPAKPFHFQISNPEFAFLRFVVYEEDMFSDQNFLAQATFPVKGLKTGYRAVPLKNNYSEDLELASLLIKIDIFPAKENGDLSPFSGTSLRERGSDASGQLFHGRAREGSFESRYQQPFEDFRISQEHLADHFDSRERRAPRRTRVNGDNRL
proCasp7 act: counter-screen for procaspase-3 activators: activators of human procaspase-7. recombinant procaspase-7, Ac-DEVD-pNA absorbance 405 nm; D23A/D198A/D206A triple mutant, cannot self-cleave; scale: DMSO 0, 5 µM enzyme 100. P55210. activation, % at 8.5 µM. AID 463210. 330,000 tested, 0.093% active;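 active = percent activation above the screen-wide mean plus 3 SD, cut at about 25% in these data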
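Assay system: Uncleavable procaspase-7 mutant enzyme; Input: 2 µM procaspase-7 mutant as dispensed; Also added: DEVD-pNA substrate; Medium: Zinc-free HEPES pH 7.4 with 300 mM NaCl, 0.01% Triton X-100; Timing: 1 h compound preincubation, 2 h substrate cleavage, 25 °C; Measured by: Epi-absorbance of released pNA at 405 nm, two timepoints.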
proCasp3 act: procaspase-3 (human) activation; recombinant procaspase-3 D3A, Ac-DEVD-pNA absorbance 405 nm; activation, % at 8.5 µM; 330,000 tested, 0.11% active;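 active = activation above the mean of all tested compounds plus 3 SD, cut at about 21% in these data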
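material = Procaspase-3 D3A mutant | probe or stimulus = Ac-DEVD-pNA | compound = single dose, 8.5 µM nominal compound, 0.8% DMSO | timing = 1 h preincubation, 2 h reaction | measured by = 405 nm absorbance of p-nitroaniline, reads at 0 and 120 min | benchmarks = DMSO-only low control, 5 µM PC-3 D3A high control | repeats = singlicate, each compound tested once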
sPLA2-III inh: Inhibits HGIII-sPLA2 liposome hydrolysis, primary screen; Q9NZ20; QFRET BODIPY PC-A2 liposome hydrolysis, fluorescence; inhibition, % at 12.2 µM; 370,000 tested, 0.56% active; AID 743126;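 active = inhibition above mean plus 3 SD of compounds lying within the high and low control bounds, cut at about 19% in these data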
PLC-beta3 inh: PLC-beta3 (human) inhibition, primary screen; Purified PLC-beta3, fluorogenic substrate, fluorescence; inhibition, % at 12.2 µM; 370,000 tested, 0.18% active; Q01970; AID 720704; in the data active = inhibition above about 11%
proCasp7 act trip: counter-screen: procaspase-7 (human) activation in triplicate; AID 488941; shares compounds with proCasp3 act; 210 tested, under 10 active; activation, % at 8.5 µM; recombinant procaspase-7, Ac-DEVD-pNA absorbance; asp23/198/206-to-Ala mutant, cannot self-cleave;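 active = mean activation above a set limit taken from an earlier procaspase-7 screen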
procasp3 conf: confirmation of human procaspase-3 activators; recombinant PC-3 D3A, Ac-DEVD-pNA absorbance 405 nm; 100% is higher-enzyme control; 210 tested, 10% active; shares compounds with proCasp3 act; activation, % at 8.5 µM;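 active = mean activation above a set limit carried over from the earlier primary screen, cut at about 22% in these data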
Numbers stand for hits; 0 = inactive; - = not tested or not shown. Sampled rows, rich in hits. Any-hit rate of the full collection: about 1.6%.

SMILES | PLC-gamma1 inh | proCasp7 act | proCasp3 act | sPLA2-III inh | PLC-beta3 inh | proCasp7 act trip | procasp3 conf
C[C@H](CO)N1C[C@H](C)[C@@H](CN(C)C(=O)Nc2ccccc2)Oc2c(NS(=O)(=O)c3ccccc3)cccc2C1=O | 0 | 0 | 0 | 0 | 0 | - | -
CC(=O)Oc1c(-c2ccc(Br)o2)oc2ccccc2c1=O | 0 | 0 | 27 | 0 | 0 | 0 | 21
Cc1cccc(C2=NN(c3ccc(Br)cc3)[C@@H](C(=O)N3CCOC3=O)[C@@H]2c2ccc(Cl)cc2)c1 | - | 0 | 23 | - | - | 0 | 0
COC(=O)[C@]12C[C@H](CC(=O)N3CCCCC3)C(=O)N(Cc3ccco3)C1=C[C@H](C(C)C)O[C@@H]2C1CC1 | 0 | - | - | 0 | 0 | - | -
Nc1nc(SCC(=O)Nc2ccccc2-c2ccccc2)n[nH]1 | 0 | 0 | 0 | 0 | 0 | - | -
O=S(=O)(NCCCCCNS(=O)(=O)c1ccc(F)cc1)c1ccc(F)cc1 | 0 | 0 | 0 | 0 | 0 | - | -
COc1ccc(NC(=O)CSc2nc3ccccc3nc2N2CCCC2)cc1Cl | 0 | 0 | 30 | 0 | 0 | 0 | 0
OC[C@@H]1[C@@H](c2ccc(Cl)cc2)C(c2ccc(F)cc2)=NN1c1ccccc1 | 0 | 0 | 24 | 0 | 0 | 0 | 0
CCOc1ccc(NC(=O)CN(C)C(=O)c2ccc(C3SCCS3)cc2)cc1OCC | 0 | 0 | 21 | 0 | 0 | 0 | 0
O=C(NCc1cccs1)C1CCC(=O)N(Cc2cccc(C(F)(F)F)c2)C1 (stereo unspecified) | 0 | 0 | 42 | 0 | 0 | 0 | 0
Cc1ccc(-c2cc(C(F)(F)F)c(C#N)c(SCCC#N)n2)o1 | 0 | 0 | 22 | 0 | 0 | 41 | 52
O=C(CCc1ccccc1)N[C@H]1[C@@H](OC(=O)c2cccnc2)CCC[C@]12C(=O)N(Cc1ccccc1)c1ccccc12 | 0 | - | - | 0 | 0 | - | -
COc1ccc(N2CCN(C(=O)CC34CC5CC(CC(C5)C3)C4)CC2)c([N+](=O)[O-])c1 | 0 | 0 | 22 | 0 | 0 | 0 | 0
CC(C)NC(=O)N(C)C[C@@H]1Oc2cc(Br)ccc2S(=O)(=O)N([C@@H](C)CO)C[C@H]1C | 0 | - | - | 0 | 0 | - | -
Cc1nc(C)c(-c2ccc(SCc3ccccc3C)nn2)s1 | 0 | 0 | 0 | 0 | 0 | - | -
O=C(c1ccc(C(F)(F)F)cc1)N1CCN(S(=O)(=O)c2ccc3c(c2)OCCCO3)CC1 | 0 | 0 | 0 | 0 | 0 | - | -
CCN(C(=O)c1cc(OC)c(OC)c(OC)c1)C1CCCCC1 | 0 | - | - | 0 | 0 | - | -
COCCCn1c(-c2ccc(Cl)cc2)n[nH]c1=S | 0 | 0 | 0 | 0 | 0 | - | -
Oc1ccc(/C=N/N2CCN(c3ccccn3)CC2)cc1 | 0 | 0 | 0 | 0 | 0 | - | -
NC(=O)c1c(NC(=O)c2ccccc2F)sc2c1CCCC2 | 0 | 0 | 37 | 0 | 0 | 0 | 0
O=C(Cn1c2ccccc2c(=O)c2ccccc21)Nc1ccccc1F | 0 | 0 | 28 | 0 | 0 | 0 | 0
Cn1c(=NC(=O)CS(=O)(=O)c2ccc(F)cc2)sc2ccccc21 | 0 | 0 | 22 | 0 | 0 | 0 | 0
Cc1c(CCC(=O)NCCCN2CCCC2=O)c(=O)oc2cc(O)ccc12 | 0 | 0 | 26 | 0 | 0 | 0 | 0
CCC(=O)c1ccc(OCC(=O)NCCC2=CCCCC2)c(OC)c1 | 0 | 0 | 0 | 0 | 0 | - | -
CCOC(=O)CC(=O)CSc1nc2sc(C)cc2c(=O)n1Cc1ccco1 | 0 | 0 | 59 | 0 | 0 | 0 | 0
Cc1nc2c(sc3nc(N4CCOCC4)c4c(c32)CC(C)(C)OC4)c(-c2ccc(Cl)cc2)c1C(=O)O | 0 | 0 | 26 | 0 | 0 | 0 | 0
O=C1OCCN1C(=O)[C@H]1[C@H](c2ccc(Cl)cc2)C(c2ccccc2)=NN1c1ccc(Br)cc1 | 0 | 0 | 28 | 0 | 0 | 0 | 0
Cc1cc(C)c(Cn2c(=O)[nH][nH]c2=O)cc1Cn1c(=O)[nH][nH]c1=O | 0 | - | - | 0 | 0 | - | -
CN(C)[C@H]1CCN([C@@H]2CS(=O)(=O)N[C@H]2COCc2ccccc2)C1 | 0 | - | - | 0 | 0 | - | -
